The subject of series [1] is LNCaP. Description: Cytotoxicity against human LNCAP cells after 24 hrs by MTT assay. The series is classed as functional, cell-based. (Formazan colour is commonly taken as a measure of viable cells.)
The subject of series [2] is PC-3. Description: Cytotoxicity against human PC3 cells after 24 hrs by MTT assay. To be noted: PC-3, 24 h. The format is functional, cell-based.
Series [3] relates to Rattus norvegicus. Description: Toxicity in citral-induced prostatic hyperplasia Sprague-Dawley rat model assessed as effect on epididymis weight at 10 mg/kg, po administered once daily coadministered with citral for 21 days measured 24 hrs last post dose. The series is classed as organism-based. The settings on record: in vivo.
Series [4] deals with Rattus norvegicus. Description: Toxicity in citral-induced prostatic hyperplasia Sprague-Dawley rat model assessed as effect on testis weight at 10 mg/kg, po administered once daily coadministered with citral for 21 days measured 24 hrs last post dose. To be noted: in vivo. The series is classed as organism-based.
Series [5] relates to Rattus norvegicus. Kind of series: Anti-androgenic activity in citral-induced prostatic hyperplasia Sprague-Dawley rat model assessed as prostate weight at 10 mg/kg, po administered once daily coadministered with citral for 21 days measured 24 hrs last post dose (reference value: 100%). The series is classed as functional. Put shortly:
(§1)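 Adult male Sprague-Dawley rats (250-280 g, n = 5), citral 100 mg/kg orally once daily for 28 days. From day 8, compound or flutamide at 10 mg/kg orally once daily for the remaining 21 days. Prostate weight is expressed relative to the citral group (100%). Prostates fixed in 10% formalin; 5 μ sections stained with H&E, examined by light microscopy.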

The test system of series [6] is Mus musculus. Kind of series: Anti-depressant like activity in Swiss albino mouse assessed as reduction in immobility time at 20 mg/kg, po administered 60 mins prior to test measured for 5 mins by forced swim test relative to control. The format is functional. More on the design: scale not given: the % may be the effect or the level left. Summed up:
(§2)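 Male Swiss albino mice (20-25 g); compound 20 mg/kg, imipramine 60 mg/kg or fluoxetine 20 mg/kg given orally in 1% gum acacia (10 mL/kg). After 60 min: 15 min pre-swim in a water cylinder (10 cm depth, 25 ± 1 °C), then retest at 24 h. Immobility recorded for 5 min after 1 min acclimatization; N = 7-9, mean ± SEM, unpaired t-test.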

Series [7] deals with Rattus norvegicus. Description: Toxicity in citral-induced prostatic hyperplasia Sprague-Dawley rat model assessed as effect on seminal vesicle weight at 10 mg/kg, po administered once daily coadministered with citral for 21 days measured 24 hrs last post dose. The series is classed as organism-based. The settings on record: in vivo.
Series [8] concerns Rattus norvegicus. Description: Anti-androgenic activity in citral-induced prostatic hyperplasia Sprague-Dawley rat model assessed increase in distinction between stromal and acinar compartments at 10 mg/kg, po administered once daily coadministered with citral for 21 days measured 24 hrs last post dose by hematoxyline and eosin stainig based light microscopic analysis. The format is functional, organism-based. Put shortly:
as §1

The test system of series [9] is DU-145. Kind of series: Cytotoxicity against human DU145 cells after 24 hrs by MTT assay. The series is classed as functional, cell-based. To be noted: DU-145, 24 h.
The target in series [10] is T1, Alpha-1A adrenergic receptor (Homo sapiens) (UniProt P35348).
T1 sequence (whole entry): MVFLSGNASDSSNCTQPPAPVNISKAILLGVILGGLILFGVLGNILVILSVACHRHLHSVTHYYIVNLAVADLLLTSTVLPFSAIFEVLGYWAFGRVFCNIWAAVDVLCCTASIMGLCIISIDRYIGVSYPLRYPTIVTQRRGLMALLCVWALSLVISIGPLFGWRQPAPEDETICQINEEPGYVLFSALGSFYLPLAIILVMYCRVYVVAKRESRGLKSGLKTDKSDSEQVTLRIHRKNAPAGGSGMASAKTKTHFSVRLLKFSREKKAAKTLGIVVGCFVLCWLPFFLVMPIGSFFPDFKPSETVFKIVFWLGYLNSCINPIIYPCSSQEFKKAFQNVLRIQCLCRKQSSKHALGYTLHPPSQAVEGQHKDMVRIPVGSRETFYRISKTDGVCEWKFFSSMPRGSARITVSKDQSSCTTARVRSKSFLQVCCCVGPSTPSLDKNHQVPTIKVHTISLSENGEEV
Kind of series: Antagonist activity at recombinant human alpha1a adrenergic receptor expressed in human Chem1 cell membrane assessed as reduction in ephinephrine-induced calcium mobilization at 1 uM by fluoforte dye based fluorescence assay relative to ephinephrine. The series is classed as functional. Put shortly:
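α1A-adrenergic receptor-expressing Chem-1 cells, 4 x 10^4/well overnight, loaded with FluoForte calcium dye 45 min at 37 °C then 15 min at room temperature. Compounds at 1 μM; epinephrine 20 μM added at 10 s; tamsulosin 100 nM and 1 μM as reference. Fluorescence (ex 490/em 525 nm) read for 180 s as RFU.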

Series [11] addresses T2, Androgen receptor (Homo sapiens) (UniProt P10275).
T2 sequence (whole entry): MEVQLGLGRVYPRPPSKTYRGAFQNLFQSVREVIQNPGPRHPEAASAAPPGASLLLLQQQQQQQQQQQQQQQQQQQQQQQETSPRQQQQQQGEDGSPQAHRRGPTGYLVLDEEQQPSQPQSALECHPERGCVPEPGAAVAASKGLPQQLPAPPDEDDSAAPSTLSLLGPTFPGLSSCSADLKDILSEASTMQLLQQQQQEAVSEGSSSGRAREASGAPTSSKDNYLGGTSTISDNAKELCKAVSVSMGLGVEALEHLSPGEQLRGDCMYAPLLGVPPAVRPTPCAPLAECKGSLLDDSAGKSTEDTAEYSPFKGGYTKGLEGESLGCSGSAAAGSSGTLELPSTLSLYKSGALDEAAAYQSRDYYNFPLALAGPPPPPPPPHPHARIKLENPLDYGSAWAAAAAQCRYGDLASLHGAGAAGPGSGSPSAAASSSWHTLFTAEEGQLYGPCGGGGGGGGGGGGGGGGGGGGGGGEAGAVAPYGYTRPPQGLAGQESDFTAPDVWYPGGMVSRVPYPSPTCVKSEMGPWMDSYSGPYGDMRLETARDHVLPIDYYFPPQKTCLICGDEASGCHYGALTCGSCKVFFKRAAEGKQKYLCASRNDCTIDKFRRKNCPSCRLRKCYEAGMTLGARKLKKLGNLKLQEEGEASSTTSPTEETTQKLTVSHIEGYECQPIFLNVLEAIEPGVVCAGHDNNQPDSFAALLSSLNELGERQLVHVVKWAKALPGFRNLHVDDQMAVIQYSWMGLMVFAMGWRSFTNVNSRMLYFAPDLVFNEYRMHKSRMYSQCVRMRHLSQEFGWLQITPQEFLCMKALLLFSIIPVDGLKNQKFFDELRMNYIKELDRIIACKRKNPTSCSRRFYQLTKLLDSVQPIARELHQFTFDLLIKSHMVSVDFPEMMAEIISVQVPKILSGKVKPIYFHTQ
Kind of series: Antagonist activity at AR (unknown origin) expressed in African green monkey COS7 cells at 7.5 uM after 24 hrs by dual luciferase reporter gene assay. The series is classed as cell-based. Put shortly:
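Cos7 cells (AR-negative) transiently transfected for 8 h with pARE-E1B-LUC reporter plus pCR3.1.AR expression vector. Then in complete medium, treated with compound at 7.5 μM for 24 h; bicalutamide 3 μM as positive control. Luciferase normalized to pRL-SV40 internal control, expressed as RLU relative to control = 100%.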
(In general: A reporter such as luciferase makes a cellular process visible.)

The test system of series [12] is Mus musculus. Kind of series: Toxicity in Swiss albino mouse assessed as effect on locomotor activity at 20 mg/kg, po measured at 5 mins interval for 90 mins by open field test. The series is classed as organism-based. To be noted: in vivo. Summed up:
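Male Swiss albino mice in an activity chamber, infrared beam-break counting over 24 intervals of 5 min (120 min). Oral dosing after the 6th interval; six animals per group.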

Series [13] concerns Mus musculus. Description: Anti-depressant like activity in Swiss albino mouse assessed as reduction in immobility time at 20 mg/kg, po measured for 5 mins by tail suspension test. The series is classed as functional, organism-based. Summed up: (§3)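 Male Swiss albino mice dosed orally in 1% gum acacia; imipramine as standard. Each mouse suspended by the tail with tape to a horizontal bar 60 cm above the table. Immobility (no limb or body movement other than respiration) recorded for 5 min after 1 min acclimatization; N = 5.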

Series [14] has as its system Mus musculus. Kind of series: Toxicity in Swiss albino mouse assessed as latency time to fall at 20 mg/kg, po measured at 1 hr interval for 4 hrs by rotarod test. The series is classed as organism-based. To be noted: in vivo. Summed up: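 Mice trained on the rotarod (5 to 10 rpm), 2 min trials, 3 per day for two days. On day 3, tested before oral dosing and at 1, 2, 3 and 4 h after, recording latency to fall.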

Series [15] has as its system Mus musculus. Description: Anti-depressant like activity in Swiss albino mouse assessed as reduction in immobility time at 60 mg/kg, po measured for 5 mins by tail suspension test. The series is classed as functional, organism-based. Summed up: as §3
For series [16], the system named is Mus musculus. Kind of series: Anti-depressant like activity in Swiss albino mouse assessed as reduction in immobility time at 60 mg/kg, po administered 60 mins prior to test measured for 5 mins by forced swim test relative to control. The series is classed as functional. More on the design: scale not given: the % may be the effect or the level left. Put shortly:
as §2

These results are taken from ChEMBL document CHEMBL4024713, “Novel aryl piperazines for alleviation of 'andropause' associated prostatic disorders and depression” (Eur J Med Chem, 2017).

What is called EC50 is the midpoint of the concentration-response curve.

The source made the active and inactive calls. No cut-off for these calls is given here.

In the case of `O=[N+]([O-])c1cc(C(F)(F)F)ccc1N1CCN(CCN2CCN(c3ccc(C(F)(F)F)cc3[N+](=O)[O-])CC2)CC1`, the midpoint of the response in series [1], the EC50, lay at 63.2 µM.
For the molecule `Fc1ccccc1N1CCN(CCCN2CCN(c3ccccc3F)CC2)CC1`, the values for the EC50 in series [2], in series [1] and in [9] were more than 80 µM, 10.4 µM and more than 80 µM, respectively. The Activity entry in series [3] is reported as “Non-Toxic”; in series [4], “Non-Toxic”; in [5] it was 37%; in series [6] it was 20.86%; in series [7] it was “Non-Toxic”. Besides, the result in series [8] was Active.
Take `O=[N+]([O-])c1ccc(N2CCN(CCCN3CCN(c4ccc([N+](=O)[O-])cc4C(F)(F)F)CC3)CC2)c(C(F)(F)F)c1`: the response in series [1] was half-maximal at 55.5 µM (EC50).
Still for that read-out and setting: in the case of `COc1ccccc1N1CCN(CCN2CCN(c3ccccc3OC)CC2)CC1` it was 40 µM.
Turning to `c1ccc(N2CCN(CCN3CCN(c4ccccn4)CC3)CC2)nc1`, the EC50 in [2] is more than 80 µM; in series [1] it was 12.4 µM; in [9], more than 80 µM. For the same molecule, the Activity entry in [3] is recorded as “Non-Toxic”; in series [4] it was “Non-Toxic”; in series [5] it was 44%; in series [6], 16.95%; in series [7], “Non-Toxic”. For the same molecule, the result in series [8] was Active.
Turning to `Fc1ccc(N2CCN(CCN3CCN(c4ccccc4F)CC3)CC2)cc1`, a half-maximal response in series [1] (EC50) required 68 µM.
Molecule `Fc1ccc(N2CCN(CCCN3CCN(c4ccc(F)cc4)CC3)CC2)cc1` returned an EC50 in series [1] of 49.2 µM.
As for `CNCCC(Oc1ccc(C(F)(F)F)cc1)c1ccccc1` (stereo not drawn) [FLUOXETINE], the Activity in series [6] amounted to 75.35%.
Molecule `O=[N+]([O-])c1ccc(N2CCN(CCN3CCN(c4ccc(F)cc4)CC3)CC2)cc1` had an EC50 in series [1] of 77.9 µM.
On the same count and under the same terms, then `O=[N+]([O-])c1ccc(N2CCN(CCN3CCN(c4ccc([N+](=O)[O-])cc4C(F)(F)F)CC3)CC2)c(C(F)(F)F)c1`, with 72.2 µM; and `COc1ccccc1N1CCN(CCN2CCN(c3ccc([N+](=O)[O-])cc3)CC2)CC1`, with 46.5 µM.
`CC(C)C(=O)Nc1ccc([N+](=O)[O-])c(C(F)(F)F)c1` [FLUTAMIDE] gave an EC50 in series [1] of 7 µM. Besides, in series [5], the Activity is reported as 58.8%.
Consider `O=[N+]([O-])c1ccc(N2CCN(CCN3CCN(c4ccc([N+](=O)[O-])cc4)CC3)CC2)cc1`, for which, in series [1], the EC50 was determined as 25.2 µM.
Same read-out and setting: then `Fc1ccc(N2CCN(CCN3CCN(c4ccc(F)cc4)CC3)CC2)cc1`, with 71.2 µM; and `COc1ccccc1N1CCN(CCN2CCN(c3ccc(F)cc3)CC2)CC1`, with 78.7 µM.
Turning to `CCOc1ccccc1OCCN[C@H](C)Cc1ccc(OC)c(S(N)(=O)=O)c1`, the fold change (FC) in [10] came to 1.6.
`Fc1ccccc1N1CCN(CCN2CCN(c3ccccc3F)CC2)CC1` returned an EC50 in series [1] of 40 µM.
As to `O=[N+]([O-])c1cc(C(F)(F)F)ccc1N1CCN(CCCN2CCN(c3ccc(C(F)(F)F)cc3[N+](=O)[O-])CC2)CC1`, the result in series [11] and in [8] was Active. Further, the EC50 in series [2] was more than 80 µM; in [1], 12.2 µM; in [9] it was 76.5 µM. In addition, the Activity entry in series [3] is “Non-Toxic”; in [4], “Non-Toxic”; in series [5], 51.7%; in [6], 25.71%; in series [7], “Non-Toxic”.
In the case of `O=[N+]([O-])c1ccc(N2CCN(CCCN3CCN(c4ccc([N+](=O)[O-])cc4)CC3)CC2)cc1`, the EC50 in series [2] is more than 80 µM; in series [1], 11.8 µM; in series [9] it was more than 80 µM. Moreover, the Activity result is listed as “Non-Toxic” in [3]; “Non-Toxic” in [4]; 29% in series [5]; 69.74% in [6]; “Non-Toxic” in series [12]; “Non-Toxic” in series [7]. In addition, the result in series [13] and in series [8] was Active. In addition, the Time in series [14] was 120 s.
`CN(C)CCCN1c2ccccc2CCc2ccccc21` [IMIPRAMINE]: in series [15], the outcome was Active. Besides, the Activity in [16] is reported as 40.39%.
